Reference: the EternaBench riboswitch data

System: MS2 coat protein
Assay: apparent Kd, MS2 coat protein; higher = weaker binding; RNA-MaP array; FMN 200 µM where present
Method in brief: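 Designs were transcribed by stalled E. coli RNA polymerase on Illumina sequencing-chip clusters. They were titrated with SNAP-549-labelled MS2 coat protein from 0.7 or 1.5 nM, doubling to 3 µM, in 100 mM Tris-HCl pH 7.5, 80 mM KCl, 4 mM MgCl2, BSA, DTT, yeast tRNA and Tween-20, without and then with constant ligand. The apparent Kd is the median of filtered per-cluster fits after normalisation of green signal to red-channel RNA signal and control-cluster median Fmax.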

[1] = designed as: OFF switch for flavin mononucleotide, no ligand
[2] = ligand present: flavin mononucleotide, designed as: OFF switch for flavin mononucleotide
[3] = designed as: ON switch for flavin mononucleotide, no ligand
[4] = ligand present: flavin mononucleotide, designed as: ON switch for flavin mononucleotide

Sequence | apparent Kd [1] [nM] | apparent Kd [2] [nM] | apparent Kd [3] [nM] | apparent Kd [4] [nM]
CUUAGUAUCUAGGAUAUCUAGUACAUAGUAUCUAGAGAAGGAGAUACAUGAGGAUCACCCAUGUUCUGUGUUCU | 23.9 | 68.7 |  | 
AGACAUGUCCGAGGAUAUCUGGAAACAUUUUCAAGAGAAGGCGGACAUGAGGAUCACCCAUGUCUCUCCUCAUCAAAUCCAAGU | 7.98 | 44.6 |  | 
ACUUCUAAGCAGAAGGCAGUCAUAGUAUUCGUCAUGUAGACAUGAGGAUCACCCAUGUAUAGUACUGAGGAUAUGCUUGGAUAG | 24 | 24.4 |  | 
GCGCUUAUACAGAAGGCCAUAUACAUGAGGAUCACCCAUGUUACAUGGUGGAGGAUAUGUUAUUAAUUACAGGUAGAUGAGCGC |  |  | 4.61 | 4.42
GUCGAGUGAGGAUAUGGUGAGUAGUGCCAGAGCGCUGCUCACCAGAAGGCACAUGAGGAUCACCCAUGUAUAGC | 16.8 | 29.9 |  | 
GUAGCAUACCGAGGAUAUUCAUAUAGGAAACUAACAUGAGGAUCACCCAUGUGGCGAAAGCCUUGGGAGAAGGCGGAAUGCUAC |  |  | 408 | 29.2
CGGUUUCACAUUUUAGUGAUUUAUACAGAAGGCCAUACACAUGAGGAUCACCCAUGUCAGGAAUUGGAGGAUAUGUUAUUGACG |  |  | 6.1 | 4.4
GCGUAUUACGCAGGAUAUCCUUAUAUACAUGAGGAUCACCCAUGUUUUUUCGGAGAAGGGCGUAUGGGAUUUAAGAAUCAACAA |  |  | 11.2 | 4.31
CUUUUGUGAGGAUAUCAGUAGUAAAAUAAUAAAUAUACUACUGAGAAGGCACAUGAGGAUCACCCAUGUUCCUC | 37.8 | 233 |  | 
UUAAUGUGAGGAUAUCAGGUGUGCUAGCGUACUGGUACAUCUGAGAAGGCACAUGAGGAUCACCCAUGUUUCUU | 32.7 | 110 |  | 
AAUACACUCUAGGAUAUUCAUGCCAGCAGUAUCGAAGAAGGAGAGACAUGAGGAUCACCCAUGUGGAAGCUCCU | 13.1 | 16.4 |  | 
ACUUGUAAGCAGAAGGCAGUCAUUGUAUUCGUCAUGUAGACAUGAGGAUCACCCAUGUAUAGUACUGAGGAUAUGCAUCGAUAG | 7.88 | 17.2 |  | 
GUUUCACAUGAGGAUCACCCAUGUGAGGAUAUAGAUUUUUUAGUAAUAAUUGUUGGAUUUAGAAGGCGCGUGAU | 22 | 21.5 |  | 
UAUAUGUCAGGAUAUCGAUUGGAAUGGAAUUUAGUUUUGGUCGAGAAGGGACAUGAGGAUCACCCAUGUUCCUC | 30.9 | 134 |  | 
GCACAACAUGAGGAUCACCCAUGUCUCACAAACCAAGGAUAUGGGCCCGGCCAGGCCGGAUCAGAAGGUGGAAAAU |  |  | 312 | 143
GAAGCAUGCAUUAACAUGAGGAUCACCCAUGUGAAAACACGUGAGGAUAUCGAUCUGAAGAAGAUCGAGAAGGCACCGUGCUAA |  |  | 8.87 | 7.62
GUAAAGUGAGGAUAUGGUAAAGUAAGUAUUUAGUAAGUAAUCCAGAAGGCACAUGAGGAUCACCCAUGUAAAUG | 29.3 | 35.8 |  | 
UGUUGUAUUACAGGAUAUCUAUUAGUUUUAAUUAGAGAAGGGUAUUCACAUGAGGAUCACCCAUGUAUAUACGAGGAAGUUGUG |  |  | 39.1 | 42.2
GCGUAUUAGGUGUAGCUAGACAUUCAAGAAGGGUGAAGAACAUGAGGAUCACCCAUGUAGUUUUUACAGGAUAUUGAUAUACGC |  |  | 356 | 20.4
UUUGCAACAUGAGGAUCACCCAUGUAGGAUAUCGCUAUUGUAAUCAUGAAACAUGAUUACAAUAGCGAGAAGGACAUAUGCAAA | 7.54 | 10.4 |  | 
GUAUAUAUUACAUGAGGAUCACCCAUGUCAGAACGGGUAAUCAGAAGGUAUUAUUAGAGAAAGGGUAAGGAUAUGAUUAUAUAC |  |  | 577 | 321
GGAUCUUGGGUCAGGAUAUGCUGAUAGUUAUGUCAGCAGAAGGGACAUGAGGAUCACCCAUGUGCUCGGUUUUG | 11.1 | 19.7 |  | 
GGAGCCCAGUCAGGAUAUGUAACGCUUAGGCUGUUACAUGAGGAUCACCCAUGUUUCACCGUGAAACAGAAGGGACAUUUGGCU |  |  | 382 | 122
UCAUUUAUUACAGGAUAUGUUAGUAUACAGUUGUUUGGUUAUUACUUAUUAACAGAAGGGUAGAACAUGAGGAUCACCCAUGUA |  |  | 80.4 | 40.7
GCCGAUUAAGUCAGGAUAUACCUAUGGAUACAUAGGUAGAAGGGACAUGAGGAUCACCCAUGUUCCUCACCGGC | 14.8 | 21.8 |  | 
CCACCCUGAGGAUAUCCACCCUGAUACAUGAGGAUCACCCAUGUUAAUGCCUGAGUUCCCGGAGAAGGCAGAUUCC | 40.5 | 34.7 |  | 
UUCAUGUGAGGAUAUAGUACUCCUUCUAUUAUUAUUGAGUAUUAGAAGGCACAUGAGGAUCACCCAUGUAGUAC | 29.8 | 43.4 |  | 
UUUCAACAUGAGGAUCACCCAUGUGAGGAUAUGAUGCAGCAGUGGUCUACGCUGUGCAUCAGAAGGCACAUGUG | 200 | 21.8 |  | 

Sequence | apparent Kd [1] [nM] | apparent Kd [2] [nM] | apparent Kd [3] [nM] | apparent Kd [4] [nM]
GUAAGCAUGUCAGGAUAUCGCAAUAUCAAACCGUGAGAAGGGACAUGAGGAUCACCCAUGUAUUGUUCGGGAGGACCCAGCUGA | 67.3 | 358 |  | 
GCAGACGUGGUGAGGAUAUGCUCUACCUCGGUAGAGCAGAAGGCACAUGAGGAUCACCCAUGUGGCUCCUCAUU | 15.9 | 21 |  | 
GCAUGCAUAGCGAUAUGAUCGAGAGAUCAUGUCGCUAAAUUUAGAAGGACAUGAGGAUCACCCAUGUAGGAUAUGGGAGCAUGG |  |  | 76 | 12.7
UGAGCAGAAGGAUAUGCGUAAUGGCCGUGAGGCCUAGAUCUACAUGAGGAUCACCCAUGUAGAAGGUCUGUUCU | 15.3 | 15.2 |  | 
AAAACAUGAGGAUCACCCAUGUAAAGUUCGGUUAAUAGAGGUGAGGAUAUACUAAAUUUUGGGUGGUAGAAGGCACUGGGUACA |  |  | 122 | 105
CAGUACUGAGGAUAUACAUGAGGAUCACCCAUGUGUUCCAGGUAGGAAACUAGCAAAAGUAGAAGGCAGUACUG | 19 | 127 |  | 
AUGCUAUAUGUAGGAUAUUCAAAGAAAGAGAAUGAAGAAGGACAUGAGGAUCACCCAUGUAAAAUGUAGAUAGAUAUCAUACAU | 18 | 14 |  | 
AAGGACUGUAAAUUAACUCAAAUACAUGAGGAUCACCCAUGUAAGGAUAUCGUCAGGAAUACUGACGAGAAGGUACAUCAGUCC | 15.6 | 20.8 |  | 
UGCUGGGAGUCAGGAUAUACGUGGUAUGCUGAGCACAUGAGGAUCACCCAUGUAGAAGGGAUUCCGCGGUGAGAUUCCGAAACA | 6.03 | 6.62 |  | 
UACCACCGCACGGACACGCCGAGUCAGGAUAUACAUGAGGAUCACCCAUGUGAAGGCCGGCUCGUGUAGAAGGGACAGGCGUUG | 5.43 | 6.72 |  | 
AUCAGCUCGUCAGGAUAUACAUCACUGCUUCGGCAGUGUAUUAAGAUCACAUGAGGAUCACCCAUGUAGAAGGGACGAGCUGAU | 31.7 | 310 |  | 
GUCAGCUCGUGAGGAUAUACAUGUGCUGGAUACAGCACUAAAGAUUUCACAUGAGGAUCACCCAUGUAGAAGGCACGAGCUGAU | 16.9 | 38 |  | 
AUAUACAUUCGAGGAUAUCGUUAAAAUGUUAUGCGAGAAGGCGAGUCAUGAUUUAUUAUUUAGGACAUGAGGAUCACCCAUGUA |  |  | 40.2 | 33.1
CCUAUGUGAGGAUAUCACUGGUCUUCUUUUAUUUUUUACAGUGAGAAGGCACAUGAGGAUCACCCAUGUCGGUG | 107 | 36.4 |  | 
UUUGGGCCCUCAUCCCUCGACACAUGAGGAUCACCCAUGUGCAGAAGGUGGAGACCCGAGGUCGCCAAGGAUAUGCAAUGGGAC | 15.8 | 10.2 |  | 
AUUGUAGUUGUGAGGAUAUCGUAGAUUUAUUGAAACGAGAAGGCACAUGAGGAUCACCCAUGUAAGUUGUAGGU | 71.2 | 267 |  | 
AGAUUUGUACAUGAGGAUCACCCAUGUUAAUAGGUGUUUGUCAGAAGGCAUUAAUAGAGAUUUAAUGAGGAUAUGAUGUUACAA |  |  | 49.3 | 35.2
GUAGUUGUGUGGUUGAGGAUAGGGCAGGAUAUACAUGAGGAUCACCCAUGUGAAGCGGGAAGGAGGUAGAAGGGCCAACGUCAU | 13.7 | 10.9 |  | 
GUCAGCUCGUGAGGAUAUCCAACACUGCUUCGGCAGUGUAUUAAGAUCACAUGAGGAUCACCCAUGUAGAAGGCACGAGCUGAU | 6.48 | 7.55 |  | 
GUAGUGUAGUGAGGAUAUACGAGAUCGAUAGAUCGGCGAUCCAUUAAUACAUGAGGAUCACCCAUGUAGAAGGCACUUCACUAC | 6.01 | 70.7 |  | 
CUCGUGUAAGGAUAUGCGAGCCGCGGAAAUACACCGCGGAGGUAGAAGGUACAUGAGGAUCACCCAUGUAAAAC | 25.5 | 103 |  | 
GGAUAGGACAGAGGAUAUACGUGCUAGAUAUACUAGCAAAAUUUCCUCACAUGAGGAUCACCCAUGUAGAAGGCUGUCCUAUCG | 15.6 | 399 |  | 
UGUCGGAGCAGAGGAUAUUACAUGAGGAUCACCCAUGUAUGAACCAAUAGCUGGAAACAGCAAUGGAAGAAGGCUGCUCCGACA | 4.99 | 5.37 |  | 
AAGCAUUGGCUUCUCAUCUACAUGAGGAUCACCCAUGUCGGGAGAAGGAGGCGUUGACAACUAGCCUAGGAUAUCCUAACGUGC | 6.74 | 7.26 |  | 
AGAUUCAUGGCCCGUUCGGGCUCACAUGAGGAUCACCCAUGUGAGGAUAUGAUAUACCUGAUUUAUCAGAAGGCGCAUGCGAAA | 7.22 | 10.3 |  | 
GUCAGCUCGUGAGGAUAUACAUGAUAGAUCGAUUAAUUAAUUAAUUUAACAUGAGGAUCACCCAUGUAGAAGGCACGAGCUGAC | 51.7 | 46.7 |  | 
UACAGACAUGAGGAUCACCCAUGUGAGGAUAUCGGUACCGAUGGCAUAAUCUGCUCGGCGAGAAGGCACAGUGU | 28 | 48.4 |  | 
